Measurements from ChEMBL document CHEMBL3352181, “Novel phenyl and pyridyl substituted derivatives of isoindolines: Synthesis, antitumor activity and DNA binding features” (Eur J Med Chem, 2014).
pIC50: −log10 of the molar value. The source made the active and inactive calls. The rule behind the calls is not given here.

Legend:
HepG2 [1] = test: Induction of cell cycle arrest on human HepG2 cells assessed as accumulation at S phase at 25 uM after 24 hrs by propidium iodide staining based flow cytometry (reference value: 12.0 +/- 10.2%); type: functional
Summary of the method: (§1)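 HepG2 or SW620 cells were seeded at 25000 per well. After 24 h they were treated, then harvested 24 or 48 h later. Attached cells were trypsinized, pooled with floating cells, PBS-washed and fixed in 70% ethanol. Cells were stained with PI 1 µg/mL plus RNase A 0.2 µg/mL, and 10 000 events were acquired by flow cytometry. Phase percentages come from DNA histograms, in duplicate, with ANOVA at p < 0.05.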

HepG2 [2] = test: Induction of cell cycle arrest on human HepG2 cells assessed as accumulation at G2/M phase at 10 uM after 24 hrs by propidium iodide staining based flow cytometry (reference value: 26.6 +/- 12.2%); type: functional
[3] = target: T1, DNA topoisomerase 1 (Homo sapiens) (UniProt P11387); test: Inhibition of human topoisomerase 1 assessed as topoisomerase poison activity by measuring generation of open circular DNA using supercoiled pUC19 DNA at 5 to 50 uM by agarose gel electrophoresis
T1 sequence (whole entry): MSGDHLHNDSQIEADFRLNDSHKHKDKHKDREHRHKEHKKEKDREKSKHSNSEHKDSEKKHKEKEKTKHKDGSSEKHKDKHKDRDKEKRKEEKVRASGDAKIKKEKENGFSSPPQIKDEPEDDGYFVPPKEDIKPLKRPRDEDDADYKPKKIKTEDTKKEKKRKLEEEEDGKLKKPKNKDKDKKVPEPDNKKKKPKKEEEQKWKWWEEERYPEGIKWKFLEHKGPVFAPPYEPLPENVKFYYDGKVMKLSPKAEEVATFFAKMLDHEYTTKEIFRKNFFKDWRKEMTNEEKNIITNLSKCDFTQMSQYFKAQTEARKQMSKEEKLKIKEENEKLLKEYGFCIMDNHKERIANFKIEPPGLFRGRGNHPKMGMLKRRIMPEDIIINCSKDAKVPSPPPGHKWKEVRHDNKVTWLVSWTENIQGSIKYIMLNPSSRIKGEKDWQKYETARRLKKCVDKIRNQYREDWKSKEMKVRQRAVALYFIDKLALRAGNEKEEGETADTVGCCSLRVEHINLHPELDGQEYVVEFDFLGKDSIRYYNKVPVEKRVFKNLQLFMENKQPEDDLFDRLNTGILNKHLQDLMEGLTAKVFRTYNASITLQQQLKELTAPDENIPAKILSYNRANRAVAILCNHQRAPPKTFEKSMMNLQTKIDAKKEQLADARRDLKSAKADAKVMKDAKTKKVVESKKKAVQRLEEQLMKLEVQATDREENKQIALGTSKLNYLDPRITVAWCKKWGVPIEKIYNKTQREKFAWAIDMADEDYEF
Summary of the method: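 Supercoiled pUC19 plasmid was incubated with human topoisomerase I and graded compound concentrations. Reactions were stopped with SDS and proteinase K. DNA forms were resolved on 1% agarose in TBE (2 h, 120 V), post-stained with ethidium bromide and photographed under UV. Poisoning was read as appearance of nicked DNA, with camptothecin as the positive control.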

HepG2 [4] = test: Induction of cell cycle arrest on human HepG2 cells assessed as accumulation at subG1 phase at 25 uM after 24 hrs by propidium iodide staining based flow cytometry (reference value: 4.8 +/- 0.6%); type: functional; summary of the method: as §1
HepG2 [5] = test: Induction of cell cycle arrest on human HepG2 cells assessed as accumulation at S phase at 10 uM after 24 hrs by propidium iodide staining based flow cytometry (reference value: 12.0 +/- 10.2%); type: functional
BJ = test: Antiproliferative activity against human BJ cells assessed as inhibition of cell proliferation after 72 hrs by MTT assay; type: cell-based; conditions: 72 h
Summary of the method: (§2)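 Cells grown as monolayers in DMEM with 10% FBS, 2 mM L-glutamine, penicillin/streptomycin, 37 °C, 5% CO2. Seeded at 5000/well on day 0. Compounds added after 24 h as five serial dilutions (0,01 to 100 µM), DMSO ≤0.1%, then 72 h. MTT read-out converted to percentage growth. IC50 by linear regression; quadruplicates in three experiments.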

HepG2 [6] = test: Induction of cell cycle arrest on human HepG2 cells assessed as accumulation at subG1 phase at 25 uM after 48 hrs by propidium iodide staining based flow cytometry (reference value: 1.9%); type: functional; summary of the method: as §1
HepG2 [7] = test: Induction of cell cycle arrest on human HepG2 cells assessed as accumulation at S phase at 10 uM after 48 hrs by propidium iodide staining based flow cytometry (reference value: 6.8 +/- 5.3%); type: functional
HeLa = test: Antiproliferative activity against human HeLa cells assessed as inhibition of cell proliferation after 72 hrs by MTT assay; type: functional, cell-based; summary of the method: as §2
HepG2 [8] = test: Induction of cell cycle arrest on human HepG2 cells assessed as accumulation at G2/M phase at 10 uM after 48 hrs by propidium iodide staining based flow cytometry (reference value: 31.1 +/- 0.4%); type: functional
HepG2 [9] = test: Induction of cell cycle arrest on human HepG2 cells assessed as accumulation at G1 phase at 10 uM after 24 hrs by propidium iodide staining based flow cytometry (reference value: 61.4 +/- 2.0%); type: functional
HepG2 [10] = test: Induction of cell cycle arrest on human HepG2 cells assessed as accumulation at G2/M phase at 25 uM after 48 hrs by propidium iodide staining based flow cytometry (reference value: 31.1 +/- 0.4%); type: functional
HepG2 [11] = test: Induction of apoptosis in human HepG2 cells assessed as enlarged cells level at 25 uM after 24 hrs by Annexin V-Fluos staining based fluorescent microscopy; type: functional, cell-based
Summary of the method: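 Cells seeded on chamber slides at 4000 per well and treated 24 h (HepG2 at 25 or 50 µM; SW620 at 50 µM). Incubated 15 min with Annexin V-Fluos reagent plus propidium iodide, washed in PBS, and examined by fluorescence microscopy for morphology and labelling.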

HepG2 [12] = test: Antiproliferative activity against human HepG2 cells assessed as inhibition of cell proliferation after 72 hrs by MTT assay; type: functional, cell-based; summary of the method: as §2
HepG2 [13] = test: Induction of cell cycle arrest on human HepG2 cells assessed as accumulation at subG1 phase at 10 uM after 48 hrs by propidium iodide staining based flow cytometry (reference value: 1.9%); type: functional; summary of the method: as §1
HepG2 [14] = test: Induction of cell cycle arrest on human HepG2 cells assessed as accumulation at G1 phase at 25 uM after 24 hrs by propidium iodide staining based flow cytometry (reference value: 61.4 +/- 2.0%); type: functional
HepG2 [15] = test: Induction of cell cycle arrest on human HepG2 cells assessed as accumulation at subG1 phase at 10 uM after 24 hrs by propidium iodide staining based flow cytometry (reference value: 4.8 +/- 0.6%); type: functional; summary of the method: as §1
HepG2 [16] = test: Induction of cell cycle arrest on human HepG2 cells assessed as accumulation at G1 phase at 25 uM after 48 hrs by propidium iodide staining based flow cytometry (reference value: 62.1 +/- 4.9%); type: functional
[17] = (§3) Antiproliferative activity against human SW620 cells assessed as inhibition of cell proliferation after 72 hrs by MTT assay; type: functional, cell-based, SW-620; conditions: Homo sapiens, SW-620, 72 h; summary of the method: as §2
SW-620 = test: as §3; type: functional, cell-based; summary of the method: as §2
MCF7 = test: Antiproliferative activity against human MCF7 cells assessed as inhibition of cell proliferation after 72 hrs by MTT assay; type: functional, cell-based; summary of the method: as §2
HepG2 [18] = test: Induction of cell cycle arrest on human HepG2 cells assessed as accumulation at G1 phase at 10 uM after 48 hrs by propidium iodide staining based flow cytometry (reference value: 62.1 +/- 4.9%); type: functional
HepG2 [19] = test: Induction of cell cycle arrest on human HepG2 cells assessed as accumulation at G2/M phase at 25 uM after 24 hrs by propidium iodide staining based flow cytometry (reference value: 26.6 +/- 12.2%); type: functional
HepG2 [20] = test: Induction of cell cycle arrest on human HepG2 cells assessed as accumulation at S phase at 25 uM after 48 hrs by propidium iodide staining based flow cytometry (reference value: 6.8 +/- 5.3%); type: functional; summary of the method: as §1

SMILES: N#Cc1ccc(/N=C2\c3ccccc3CN2c2ccc(C#N)cc2)cc1
- Activity (HepG2 [1]): 16.8%
- Activity (HepG2 [2]): 19.2%
- inhibition [3]: inactive
- Activity (HepG2 [4]): 15.7%
- Activity (HepG2 [5]): 26.7%
- pIC50 (BJ; Homo sapiens, BJ): 4.12
- inhibition (INH) (BJ; human, bj): Dose-dependent effect
- Activity (HepG2 [6]): 5.7%
- Activity (HepG2 [7]): 0%
- inhibition (HeLa): Dose-dependent effect
- pIC50 (HeLa; Homo sapiens, HeLa, 72 h): 4.30
- Activity (HepG2 [8]): 100%
- Activity (HepG2 [9]): 54.1%
- Activity (HepG2 [10]): 100%
- Activity (HepG2 [11]): Active
- inhibition (HepG2 [12]): Dose-dependent effect
- pIC50 (HepG2 [12]; HepG2, 72 h): 5.33
- Activity (HepG2 [13]): 5.2%
- Activity (HepG2 [14]): 45.9%
- Activity (HepG2 [15]): 13.3%
- Activity (HepG2 [16]): 0%
- pIC50 [17]: 4.11
- inhibition (SW-620): Dose-dependent effect
- inhibition (MCF7): Dose-dependent effect
- pIC50 (MCF7; Homo sapiens, MCF7, 72 h): 4.34
- Activity (HepG2 [18]): 0%
- Activity (HepG2 [19]): 37.3%
- Activity (HepG2 [20]): 0%
